Source: BindingDB's records for doi:10.1021/jm000269t (Amgen, 2000)
pIC50: −log10 of the molar value.

Target: T1, Neuropeptide Y receptor type 5 (Homo sapiens, UniProt Q15761)
T1 sequence (Q15761 whole entry): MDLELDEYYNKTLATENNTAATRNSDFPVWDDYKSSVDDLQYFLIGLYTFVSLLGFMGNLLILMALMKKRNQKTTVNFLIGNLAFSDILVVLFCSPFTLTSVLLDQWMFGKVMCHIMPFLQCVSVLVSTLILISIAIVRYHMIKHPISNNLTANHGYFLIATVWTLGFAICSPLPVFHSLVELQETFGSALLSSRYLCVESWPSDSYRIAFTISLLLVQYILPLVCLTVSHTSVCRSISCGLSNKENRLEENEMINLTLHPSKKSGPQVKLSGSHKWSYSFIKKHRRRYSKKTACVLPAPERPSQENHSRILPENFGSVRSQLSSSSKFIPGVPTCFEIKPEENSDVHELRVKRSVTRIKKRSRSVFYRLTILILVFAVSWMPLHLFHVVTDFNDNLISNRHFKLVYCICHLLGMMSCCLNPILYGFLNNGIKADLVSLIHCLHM
Test: Affinity for human neuropeptide Y receptor Y5, binding was evaluated in an in vitro radioligand [125I]PYY binding assay
Outline: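 HEK 293 cells expressing human Y5 receptor, harvested in PBS and homogenized in sucrose buffer; membranes washed by repeated 48000g spins and resuspended in MEM/Earle's assay buffer (25 mM HEPES, 0.1% BSA, STI, Pefabloc, pH 7.4). Membranes (200 µg tissue) incubated with compounds and 0.15 nM [125I]PYY, 2 h at 30 °C. Nonspecific binding defined with 1 µM PYY. Filtration read-out; IC50 by nonlinear regression, averaging at least two 6-point curves.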

| pIC50 | Compound |
| --- | --- |
| 9.30 | Cc1ccc(-c2cc3nc(C)nc(N4CCCCC4)c3[nH]2)cc1 [2-Methyl-4-piperidin-1-yl-6-p-tolyl-5H-pyrrolo[3,2-d]pyrimidine] |
| 9.30 | Cc1nc(N2CCCCC2)c2[nH]c(-c3ccc(C)o3)cc2n1 [2-Methyl-6-(5-methyl-furan-2-yl)-4-piperidin-1-yl-5H-pyrrolo[3,2-d]pyrimidine] |
